# CHT allo act: allosteric activators of human choline transporter CHT; B-score at 10 µM; AID 488977; actives 0.49% (n = 310,000); CHT-expressing cells, membrane potential dye, choline EC20; hits give high values; LV-AA mutant CHT in HEK293 cells;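 active = initial fluorescence not abnormally high and integrated response B-score, plate-corrected, over 3 SD above library mean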
# Target sequence (Q9GZV3 whole entry, looked up): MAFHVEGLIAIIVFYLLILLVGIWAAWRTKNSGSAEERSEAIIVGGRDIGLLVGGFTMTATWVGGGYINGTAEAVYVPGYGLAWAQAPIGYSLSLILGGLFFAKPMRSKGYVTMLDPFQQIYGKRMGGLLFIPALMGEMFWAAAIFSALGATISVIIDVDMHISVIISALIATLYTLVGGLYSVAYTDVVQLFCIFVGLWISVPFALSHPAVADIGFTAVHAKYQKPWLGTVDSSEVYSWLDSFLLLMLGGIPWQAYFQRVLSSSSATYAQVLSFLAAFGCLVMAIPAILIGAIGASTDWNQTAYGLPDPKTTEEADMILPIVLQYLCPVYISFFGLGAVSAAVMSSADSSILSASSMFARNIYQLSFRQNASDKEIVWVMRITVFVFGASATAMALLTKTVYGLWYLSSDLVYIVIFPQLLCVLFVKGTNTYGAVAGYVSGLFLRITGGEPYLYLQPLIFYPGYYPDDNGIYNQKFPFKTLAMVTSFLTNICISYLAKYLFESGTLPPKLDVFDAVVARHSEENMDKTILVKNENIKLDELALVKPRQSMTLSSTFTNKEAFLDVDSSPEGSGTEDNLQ
# CHT inh: inhibitors of human choline transporter CHT. CHT-expressing cells, membrane potential dye, choline response; hits give low values. B-score at 10 µM. actives 0.86% (n = 310,000);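 active = B-score over 3 SD under the library average, and starting fluorescence ratio not unusually high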;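 also: choline stimulus applied at its EC90 after an EC20 pre-addition; B-score computed on integrated fluorescence ratio after choline addition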
# T cruzi inh: blocks replication of Trypanosoma cruzi. inhibition, % (concentration not given with the values). AID 1885. T. cruzi beta-gal in NIH3T3, luminescence, 90 h. actives 1.4% (n = 300,000);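 active = mean inhibition across valid replicates above about 55%, limit read from the data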;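 also: signal also drops with host cell toxicity which is not excluded here; 0% = plate median of DMSO wells and 100% = zero luminescence signal; higher percent means less beta-gal luminescence so fewer parasites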
#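 Assay system: NIH/3T3 host cells with β-galactosidase reporter T. cruzi; input: 5,000 host fibroblasts per well; compound: single 50 nL compound addition per well in DMSO; timing: ≥90 h infection period, 3 h prior cell attachment; measured by: GalScreen β-gal luminescence, detergent lysis, 60 min; evaluation: percent inhibition of parasite-derived β-gal signal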
# PolyA inhibitor: yeast polyadenylation inhibition; AID 1875; actives 0.02% (n = 300,000); S. cerevisiae SKY197-pL101 polyadenylation reporter, beta-gal luminescence; efflux-impaired pdr1/pdr3 knockout yeast; score 100 = 6 SD above DMSO; activity score, % at 12 µM;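 active = lowest replicate activity score at least 50, where 100 means six control SD above control mean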;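 also: yeast exposed to compound for 9 h at 30 °C; higher score means more reporter readthrough which indicates perturbed polyadenylation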
# CHT activ conf: confirmation of human choline transporter (CHT) activators | shares compounds with CHT allo act | CHT-expressing cells, membrane potential dye fluorescence (FDSS); % of choline EC20–EC90 response window; HEK293 expressing CHT LV-AA mutant; choline added at its EC20 | activation, % at 10 µM | actives 91% (n = 2,500);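 active = primary screen active, with duplicate mean activation above negative control mean plus 3 SD, cut at about 11% in these data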
# HEK293 MP dye: activity in parental HEK293 cells lacking CHT; shares compounds with CHT allo act; membrane potential dye fluorescence (FDSS); measured after EC20 choline addition; ratio readout change at 10 µM, hits read low; actives 62% (n = 2,500);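 active = duplicate-averaged ratio beyond 3 SD from buffer wells, up or down, though filed actives are nearly all decreases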
# Starred values were filed as active, the others as inactive; i = inactive; nt = no result shown; ! = repeats disagree. Rows were chosen to be rich in hits. Some 2.6% of all compounds tested hit in one or more screens of this group.
SMILES,CHT allo act,CHT inh,T cruzi inh,PolyA inhibitor,CHT activ conf,HEK293 MP dye
COc1cc2c(cc1OC)C(SC)=NC(C)(C)C2,i,i,-1,22,53*,-44*
Cc1cccn2c(=O)c(C=O)c(Cl)nc12,6.6*,i,-14,-9,42*,-31*
Cc1cccc(C)c1OCC(=O)Nc1cccc(-c2nnc(-c3ccccc3)o2)c1,i,i,26,16,29*,i
Cc1nn2c3ccccc3n(CCN3CCCCC3)c2nc1=O,7.1*,i,-21,4,39*,-42*
O=C(NCc1nnnn1-c1ccc(F)c(F)c1)c1cc2ccccc2o1,i,i,-14,-4,nt,nt
CN1C(C(=O)NCc2ccc(OC(F)(F)F)cc2)CC2Cn3c(nc4cc5ccccc5cc43)C21 (stereo not given),i,i,8,-14,nt,nt
CCCSc1nc2cc(OC)c(OC)cc2c(=N)n1CCCN1CCOCC1,6.5*,i,22,11,53*,-40*
Cc1cc(N2CCOCC2)nc2ccc(NC(=S)NCCC(C)C)cc12,i,i,15,-10,19*,-25*
CCN(CC)CC(O)CN1C(=O)NC(C)(C)C1=O (stereo not given),i,i,-7,4,nt,nt
C/C(CCC(C)C)=N\Nc1cc(C)c2ccccc2n1,7.4*,i,34,0,52*,i
CCOc1cc(/C=C2/C(=N)N3C(=NC2=O)SN=C3S(C)(=O)=O)ccc1OC(=O)c1ccco1,i,i,-4,11,nt,nt
CN(C(=O)c1cc(COc2ccc(F)c(F)c2)on1)C1CCOC1 (stereo not given),i,i,2,12,nt,nt
O=C1/C(=C/c2cccs2)SC(=S)N1CC(=O)N1CCCCC1CCO (stereo not given),i,i,-8,-1,nt,nt
CCOC(=O)N1CCN(C(=O)COC(=O)Cc2ccc(Cl)cc2)CC1,i,i,-7,-5,nt,nt
CCOC(=O)c1ccccc1NC(=O)COC(=O)c1cc([N+](=O)[O-])ccc1N1CCOCC1,i,i,12,-2,nt,nt
CCOc1ccc2[nH]c(C)c(CN3CCCCC3)c(=O)c2c1,7.6*,i,-5,5,47*,-34*
CCc1cccc(C)c1NC(=O)CN(C)Cc1ccccc1F,i,i,-5,6,13*,i
CCc1nnc(NC(=O)CSc2nnc3nc(C)cc(C)n23)s1,8.5*,i,-5,2,52*,-61*
COc1ccc(-c2sc(Nc3ccccc3)n[n+]2-c2ccc(F)cc2)cc1Br,i,i,-2,8,nt,nt
Cc1nc2cc(NC(=O)N3CCCC3)ccc2n1C,6.5*,i,-1,12,26*,-39*
COc1ccc(CCN=C(N)Nc2nc(C)cc(C)n2)cc1,6.5*,i,13,1,50*,-41*
CC[C@@H](C)[C@H](CN[C@H](CNC)C(C)C)NC[C@@H](C)c1ccc(CC(C)C)cc1,i,i,37,-8,0,i
COc1ccc(NC(=O)C2CCN(c3nc(-c4ccc(OC)cc4)no3)CC2)cc1,i,i,-10,-7,nt,nt
CC(=O)N1CCN(C2=Nc3cccc4cccc2c34)CC1,9.8*,i,-9,13,52*,-77*
CC(=O)Oc1c(I)cc(I)cc1C(=O)Nc1ccc(Cl)cc1,i,i,-13,-23,nt,nt
SMILES,CHT allo act,CHT inh,T cruzi inh,PolyA inhibitor,CHT activ conf,HEK293 MP dye
CCC(C)Sc1cc(-c2nc3ccc(C)cn3c2NCc2ccccc2)ccc1OC (stereo not given),7.7*,i,36,7,22*,-25*
CC1(C)Cc2c(sc3c2C2=NCCN2C=N3)CO1,9.3*,i,0,21,75*,-63*
COc1cc(C(=O)NCC2(N(C)C)CCCCC2)ccc1OCc1ccccc1,i,i,-6,-1,nt,nt
Cc1ccc(S(=O)(=O)N2CCN(C(=O)COC(=O)C3CCC3)CC2)c(C)c1,i,i,-15,1,nt,nt
Cc1ccc(C(=O)N/N=C\c2ccccn2)cn1,i,i,1,11,40*,-38*
COC1=C(Nc2ccccc2)C(=O)c2ccccc2C1=O,i,i,3,-35,35*,-58*
Cc1cccc(OCC(O)CN2CCNCC2)c1 (stereo not given),i,i,-10,19,nt,nt
CCSc1nc2c(cnn2-c2ccccc2)c(=O)n1N,i,i,-9,-15,nt,nt
CC(C)(C)OC(=O)N1C[C@H](O)C[C@H]1C(=O)OCC(=O)c1ccc([N+](=O)[O-])cc1,i,i,-6,3,nt,nt
CCOC(=O)c1sc2ncn(/N=C/N(C)C)c(=O)c2c1C,i,i,3,16,nt,nt
CCCc1n(CC)c2ccccc2[n+]1CC(O)COC1CCCCC1 (stereo not given),7*,i,47,4,40*,i
COc1ccc(/C=C2\Oc3cc(OCC(N)=O)ccc3C2=O)cc1OC,6.2*,i,-1,-1,46*,-37*
COc1cccc(NC(=O)C2CCN(C(=O)[C@@H]3Cc4ccccc4CN3)CC2)c1,i,i,-7,16,nt,nt
COc1ccc2c(c1)CCCN2C(N)=Nc1ccc(Cl)cc1,6.3*,i,1,0,16*,i
CCCCn1c(N)c(N(CCC(C)C)C(=O)C2CCCN(C(=O)c3ccc(Cl)cc3)C2)c(=O)[nH]c1=O (stereo not given),8.8*,i,1,16,12*,i
Cc1cc(NCCCN2CCOCC2)n2ncc(-c3ccc(Cl)cc3)c2n1,i,i,28,-17,nt,nt
O=C(Nc1ccccc1)NC1CCN(Cc2c(F)cccc2Cl)CC1,i,i,9,1,nt,nt
Oc1ccccc1N=Nc1nc(-c2ccccc2)c(-c2ccccc2)[nH]1,i,i,63*,-6,0,i
COc1ccc(CCNC(=O)COC(=O)c2cc(OC)c(OC)cc2OC)cc1OC,i,i,-9,-10,nt,nt
C=CCN1CCN(C(c2cc(OC)ccc2OC)c2nnnn2CC2CCCO2)CC1 (stereo not given),6.3*,i,1,20,16*,i
CCN1CCN(CC(=O)c2c(C)n(C)c3ccc(OC)cc23)CC1,i,i,nt,nt,53*,-33*
CCN(Cc1ccccc1)C(c1ccc(Cl)cc1)c1nnnn1C(C)(C)C (stereo not given),7.2*,i,28,10,32*,i

# Screening data deposited in PubChem by several laboratories.
